Assay [1] relates to Staphylococcus aureus. Description: Concentration (IC50) to inhibit the growth of Staphylococcus aureus. Format: functional, organism-based. The gist of the method:
(§1)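 Broth dilution in a defined liquid peptide medium lacking antagonists of small peptide mimetics. Inocula were overnight cultures grown in this medium at 37 °C and diluted to about 4 × 10^6 cfu/mL. Compound was tested as a doubling dilution series, final 0.065–512 μg/mL, incubated overnight at 37 °C. Turbidity was read, and IC50 is the concentration reducing 24-h growth to 50% of control.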

For assay [2], the system named is Staphylococcus aureus. Put plainly: Minimum inhibitory concentration (MIC) to control the growth of Staphylococcus aureus strain PCM 2054. The format is functional. The gist of the method:
(§2)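 Doubling dilutions of compound were made in a defined liquid peptide medium free of peptide-mimetic antagonists, final 0.065–512 μg/mL. The inoculum was an overnight 37 °C culture diluted to about 4 × 10^6 cfu/mL, incubated overnight at 37 °C. Non-turbid samples were subcultured (0.1 mL) onto solid peptide-medium agar and incubated overnight at 37 °C to assign MIC.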

For assay [3], the system named is Klebsiella aerogenes. Put plainly: Concentration (IC50) to inhibit the growth of Klebsiella aerogenes. Format: functional, organism-based. The gist of the method: as §1
The test system of assay [4] is Bacillus subtilis. Description: Minimum inhibitory concentration (MIC) to control the growth of Bacillus subtilis strain PCM 1949. Format: functional. The gist of the method: as §2
The subject of assay [5] is Bacillus subtilis. Description: Concentration (IC50) to inhibit the growth of Bacillus subtilis. The format is functional, organism-based. The gist of the method: as §1
Assay [6] relates to Serratia marcescens. Put plainly: Concentration (IC50) to inhibit the growth of Serratia marcescens. The format is functional, organism-based. The gist of the method:
as §1

In assay [7] the test system is Escherichia coli. Description: Concentration (IC50) to inhibit the growth of Escherichia coli. The format is functional, organism-based. The gist of the method:
as §1

Assay [8] concerns Enterococcus faecalis. Put plainly: Minimum inhibitory concentration (MIC) to control the growth of Streptococcus faecalis strain PCM 896. The format is functional. The gist of the method: as §2
The subject of assay [9] is Serratia marcescens. Put plainly: Minimum inhibitory concentration (MIC) to control the growth of Serratia marcescens strain PCM 549. The format is functional. The gist of the method:
as §2

In assay [10] the test system is Klebsiella aerogenes. Description: Minimum inhibitory concentration (MIC) to control the growth of Klebsiella aerogenes strain PCM 2063. Format: functional. The gist of the method:
as §2

Assay [11] deals with Enterococcus faecalis. Description: Concentration (IC50) to inhibit the growth of Streptococcus faecalis. Format: functional, organism-based. The gist of the method:
as §1

In assay [12] the test system is Escherichia coli. Put plainly: Minimum inhibitory concentration (MIC) to control the growth of Escherichia coli strain PCM 2057. Format: functional. The gist of the method:
as §2

Converted amounts (≈) assume the structure as drawn.

`CC(N)C(=O)NC(C1CCC1)P(=O)(O)O` (configuration not stated): the IC50 with Staphylococcus aureus [1], with Klebsiella aerogenes [3], with Bacillus subtilis [5], in the assay on Serratia marcescens [6], in the assay with Escherichia coli [7] and in the assay on Enterococcus faecalis [11] was more than 512 µg/mL in each case. For the same molecule, the MIC against Staphylococcus aureus [2], in the assay with Bacillus subtilis [4], in the assay with Enterococcus faecalis [8], against Serratia marcescens [9], with Klebsiella aerogenes [10] and against Escherichia coli [12] was more than 512 µg/mL throughout.
With `CC(N)C(=O)NC(C(C)C)P(=O)(O)O` (configuration not stated), the IC50 with Staphylococcus aureus [1] is 6.8 µg/mL (≈ 30.3 µM); with Klebsiella aerogenes [3] it was more than 512 µg/mL; in the assay on Bacillus subtilis [5], more than 512 µg/mL; in the assay on Serratia marcescens [6] it was more than 512 µg/mL; with Escherichia coli [7], more than 512 µg/mL; with Enterococcus faecalis [11], 0.09 µg/mL (≈ 0.401 µM). Also, the MIC in the assay with Staphylococcus aureus [2], with Bacillus subtilis [4], in the assay on Enterococcus faecalis [8], against Serratia marcescens [9], against Klebsiella aerogenes [10] and with Escherichia coli [12] was more than 512 µg/mL each time.
For `CC(N)C(=O)NC(C1CCCC1)P(=O)(O)O` (configuration not stated), the IC50 in the assay on Staphylococcus aureus [1] is 512 µg/mL (≈ 2050 µM); in the assay with Klebsiella aerogenes [3] it was more than 512 µg/mL; with Bacillus subtilis [5] it was more than 512 µg/mL; in the assay with Serratia marcescens [6], more than 512 µg/mL; in the assay on Escherichia coli [7], more than 512 µg/mL; with Enterococcus faecalis [11], 16 µg/mL (≈ 63.9 µM). For the same molecule, the MIC against Staphylococcus aureus [2], in the assay on Bacillus subtilis [4], in the assay on Enterococcus faecalis [8], with Serratia marcescens [9], in the assay on Klebsiella aerogenes [10] and in the assay with Escherichia coli [12] was more than 512 µg/mL throughout.
For `CC(N)C(=O)NC(C)(C)P(=O)(O)O` (configuration not stated), the IC50 with Staphylococcus aureus [1] came out at 282 µg/mL (≈ 1340 µM); in the assay with Klebsiella aerogenes [3], 512 µg/mL (≈ 2440 µM); in the assay with Bacillus subtilis [5] it was 16 µg/mL (≈ 76.1 µM); in the assay with Serratia marcescens [6] it was 48 µg/mL (≈ 228 µM); in the assay on Escherichia coli [7], 5.6 µg/mL (≈ 26.6 µM); in the assay with Enterococcus faecalis [11], 19 µg/mL (≈ 90.4 µM). Moreover, the MIC in the assay on Staphylococcus aureus [2] is 256 µg/mL (≈ 1220 µM); in the assay on Enterococcus faecalis [8] it was 8 µg/mL (≈ 38.1 µM); in the assay on Serratia marcescens [9] it was more than 512 µg/mL; in the assay on Klebsiella aerogenes [10], 256 µg/mL (≈ 1220 µM); with Escherichia coli [12], 64 µg/mL (≈ 305 µM).
As for `CC(C)CC(N)C(=O)NC1(P(=O)(O)O)CCCCC1` (configuration not stated), the IC50 was 0.065 µg/mL (≈ 0.222 µM) with Staphylococcus aureus [1]; more than 512 µg/mL in the assay on Klebsiella aerogenes [3]; 5.6 µg/mL (≈ 19.2 µM) in the assay with Bacillus subtilis [5]; more than 512 µg/mL in the assay with Serratia marcescens [6]; more than 512 µg/mL with Escherichia coli [7]; more than 512 µg/mL in the assay on Enterococcus faecalis [11]. In addition, the MIC in the assay on Staphylococcus aureus [2], in the assay on Bacillus subtilis [4], against Enterococcus faecalis [8], with Serratia marcescens [9], against Klebsiella aerogenes [10] and against Escherichia coli [12] was more than 512 µg/mL throughout.
Turning to `CC(C)CC(N)C(=O)NC(C(C)C)P(=O)(O)O` (configuration not stated), the IC50 was 32 µg/mL (≈ 120 µM) in the assay with Staphylococcus aureus [1]; 0.065 µg/mL (≈ 0.244 µM) with Klebsiella aerogenes [3]; 179 µg/mL (≈ 672 µM) in the assay with Bacillus subtilis [5]; more than 512 µg/mL in the assay with Serratia marcescens [6]; 282 µg/mL (≈ 1060 µM) in the assay on Escherichia coli [7]; 410 µg/mL (≈ 1540 µM) in the assay on Enterococcus faecalis [11]. Moreover, the minimum inhibitory concentration (MIC) in the assay with Staphylococcus aureus [2] is more than 512 µg/mL; against Bacillus subtilis [4] it was 512 µg/mL (≈ 1920 µM); with Enterococcus faecalis [8], more than 512 µg/mL; against Serratia marcescens [9], more than 512 µg/mL; with Klebsiella aerogenes [10], more than 512 µg/mL; in the assay on Escherichia coli [12] it was more than 512 µg/mL.
With `CC(C)CC(N)C(=O)NC(C1CCCCC1)P(=O)(O)O` (configuration not stated), the IC50 in the assay on Staphylococcus aureus [1], in the assay with Klebsiella aerogenes [3], with Bacillus subtilis [5], in the assay on Serratia marcescens [6], in the assay on Escherichia coli [7] and in the assay on Enterococcus faecalis [11] was more than 512 µg/mL throughout. Moreover, the MIC with Staphylococcus aureus [2], against Bacillus subtilis [4], with Enterococcus faecalis [8], against Serratia marcescens [9], against Klebsiella aerogenes [10] and with Escherichia coli [12] was more than 512 µg/mL each time.
Turning to `COc1ccc(CC(NC(=O)C(C)N)P(=O)(O)O)cc1OC` (configuration not stated), the 50% inhibitory concentration (IC50) with Staphylococcus aureus [1], in the assay with Klebsiella aerogenes [3], in the assay with Bacillus subtilis [5], in the assay with Serratia marcescens [6], in the assay on Escherichia coli [7] and in the assay with Enterococcus faecalis [11] was more than 512 µg/mL in each case. Moreover, the minimum inhibitory concentration (MIC) against Staphylococcus aureus [2], against Bacillus subtilis [4], with Enterococcus faecalis [8], against Serratia marcescens [9], against Klebsiella aerogenes [10] and with Escherichia coli [12] was more than 512 µg/mL each time.
With `CC(N)C(=O)NC(C12CC3CC(CC(C3)C1)C2)P(=O)(O)O` (configuration not stated), the IC50 in the assay with Staphylococcus aureus [1], with Klebsiella aerogenes [3], in the assay on Bacillus subtilis [5], in the assay with Serratia marcescens [6], with Escherichia coli [7] and with Enterococcus faecalis [11] was more than 512 µg/mL throughout. Also, the MIC in the assay on Staphylococcus aureus [2], against Bacillus subtilis [4], against Enterococcus faecalis [8], with Serratia marcescens [9], in the assay on Klebsiella aerogenes [10] and against Escherichia coli [12] was more than 512 µg/mL each time.
`CC(N)C(=O)N1CCCC1P(=O)(O)O` (configuration not stated): the IC50 in the assay with Staphylococcus aureus [1], with Klebsiella aerogenes [3], with Bacillus subtilis [5], with Serratia marcescens [6], in the assay with Escherichia coli [7] and in the assay on Enterococcus faecalis [11] was more than 512 µg/mL in each case. In addition, the MIC against Staphylococcus aureus [2], with Bacillus subtilis [4], against Enterococcus faecalis [8], in the assay with Serratia marcescens [9], in the assay on Klebsiella aerogenes [10] and in the assay with Escherichia coli [12] was more than 512 µg/mL throughout.
For the molecule `CC(C)CC(N)C(=O)NC(C)P(=O)(O)O` (configuration not stated), the IC50 in the assay with Staphylococcus aureus [1] was found to be 8 µg/mL (≈ 33.6 µM); in the assay with Klebsiella aerogenes [3] it was 1.6 µg/mL (≈ 6.72 µM); in the assay with Bacillus subtilis [5] it was 4 µg/mL (≈ 16.8 µM); in the assay on Serratia marcescens [6] it was 0.1 µg/mL (≈ 0.42 µM); in the assay with Escherichia coli [7], 0.09 µg/mL (≈ 0.378 µM); in the assay on Enterococcus faecalis [11], 2 µg/mL (≈ 8.4 µM). Besides, the MIC in the assay on Staphylococcus aureus [2] was 32 µg/mL (≈ 134 µM); with Bacillus subtilis [4] it was 16 µg/mL (≈ 67.2 µM); against Enterococcus faecalis [8] it was more than 512 µg/mL; against Serratia marcescens [9], 0.5 µg/mL (≈ 2.1 µM); with Klebsiella aerogenes [10], more than 512 µg/mL; against Escherichia coli [12], 8 µg/mL (≈ 33.6 µM).
Consider `CC(N)C(=O)NC(C(C)(C)C)P(=O)(O)O` (configuration not stated), for which the IC50 with Staphylococcus aureus [1], in the assay with Klebsiella aerogenes [3], in the assay on Bacillus subtilis [5], in the assay with Serratia marcescens [6], in the assay on Escherichia coli [7] and in the assay on Enterococcus faecalis [11] was more than 512 µg/mL throughout. Also, the minimum inhibitory concentration (MIC) with Staphylococcus aureus [2], in the assay on Bacillus subtilis [4], in the assay with Enterococcus faecalis [8], in the assay on Serratia marcescens [9], in the assay on Klebsiella aerogenes [10] and in the assay with Escherichia coli [12] was more than 512 µg/mL throughout.
For `CC(N)C(=O)NC(C1CCCCC1)P(=O)(O)O` (configuration not stated), the IC50 was 256 µg/mL (≈ 969 µM) with Staphylococcus aureus [1]; more than 512 µg/mL with Klebsiella aerogenes [3]; more than 512 µg/mL in the assay with Bacillus subtilis [5]; more than 512 µg/mL with Serratia marcescens [6]; more than 512 µg/mL in the assay with Escherichia coli [7]; more than 512 µg/mL with Enterococcus faecalis [11]. Moreover, the minimal inhibitory concentration (MIC) against Staphylococcus aureus [2], with Bacillus subtilis [4], in the assay on Enterococcus faecalis [8], in the assay with Serratia marcescens [9], in the assay on Klebsiella aerogenes [10] and against Escherichia coli [12] was more than 512 µg/mL throughout.
`CC(C)CC(N)C(=O)N1CCCC1P(=O)(O)O` (configuration not stated): the IC50 in the assay with Staphylococcus aureus [1] is 35 µg/mL (≈ 132 µM); in the assay with Klebsiella aerogenes [3], 154 µg/mL (≈ 583 µM); in the assay with Bacillus subtilis [5], more than 512 µg/mL; with Serratia marcescens [6], 83 µg/mL (≈ 314 µM); with Escherichia coli [7], 70 µg/mL (≈ 265 µM); with Enterococcus faecalis [11], 42 µg/mL (≈ 159 µM). In addition, the minimal inhibitory concentration (MIC) is 64 µg/mL (≈ 242 µM) in the assay on Staphylococcus aureus [2]; more than 512 µg/mL in the assay on Bacillus subtilis [4]; more than 512 µg/mL with Enterococcus faecalis [8]; 512 µg/mL (≈ 1940 µM) with Serratia marcescens [9]; 256 µg/mL (≈ 969 µM) against Klebsiella aerogenes [10]; 128 µg/mL (≈ 484 µM) against Escherichia coli [12].

For orientation: IC50 means the concentration that inhibits the measured activity by half. What is called MIC is the lowest concentration that inhibits growth of the organism. High values mean a need for much substance, low ones inhibition by little substance.

The values above are taken from ChEMBL document CHEMBL1123266, “Antibacterial activity of phosphono dipeptides related to alafosfalin” (J Med Chem, 1986).
